# Measured values: ChEMBL document CHEMBL1122835, “Synthesis and pharmacology of the potent angiotensin-converting enzyme inhibitor N-[1(S)-(ethoxycarbonyl)-3-phenylpropyl]-(S)-alanyl-(S)-pyroglutamic acid” (J Med Chem, 1985)
# Legend:
# [1] = system: Rattus norvegicus; test: Hypotensive activity was determined in low-sodium treated rat, dose 10 mg/kg administered orally at 2 hr; format: functional; conditions: route oral
# In short: (§1)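 Male CD rats, 11 weeks old, kept on a sodium-deficient diet for 3 weeks and fasted overnight, were dosed orally with aqueous solutions (5 mL/kg), water as control. Systolic pressure measured by tail cuff at the stated post-dose time. ANOVA with Duncan's test.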
# [2] = system: Rattus norvegicus; test: Percent decrease in angiotensin I pressor response was measured in rat, administered intravenously at dose 0.010 mg/kg; format: functional; conditions: dose 0.01 mg/kg; route intravenous
# In short: (§2)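 Anesthetized (pentobarbital Na 15 mg/kg + barbital 220 mg/kg ip), tracheotomized male Charles River CD rats, 380–500 g, femoral cannulas, heated board at 37 °C. Control pressor responses to angiotensin I 0.3 μg/kg then angiotensin II 0.1 μg/kg iv; drug iv in 0.9% saline (free base), AI and AII repeated at 5-min intervals, cumulative 0.01–0.81 mg/kg. Peak arterial pressure rise versus control.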
# [3] = system: Rattus norvegicus; test: Decrease in systolic blood pressure of Spontaneous Hypertensive Rats (SHR) pretreated with hydrochlorothiazide upon oral administration at 30 mm/kg; format: functional, Artery
# In short: (§3)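 Male SHR, 13 weeks old, given HCTZ 25 mg/kg po in 0.25% methylcellulose daily for 3 days. Drug given orally in water (5 mL/kg) 1 h after the third dose. Tail-cuff systolic pressure and pulse-count heart rate taken 1.5 h later after 20 min warming at 38 °C. ANOVA with Duncan's test; ED30 by linear regression.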
# [4] = system: Rattus norvegicus; test: Percent decrease in angiotensin I pressor response was measured in rat, administered intravenously at dose 0.81 mg/kg; format: functional; conditions: route intravenous; in short: as §2
# [5] = system: Rattus norvegicus; test: Hypotensive activity was determined in low-sodium treated rat, dose 3 mg/kg administered orally at 5 hr; format: functional; conditions: route oral; in short: as §1
# [6] = system: Rattus norvegicus; test: Hypotensive activity was determined in low-sodium treated rat, dose 30 mg/kg administered orally at 5 hr; format: functional; conditions: route oral; in short: as §1
# [7] = system: Rattus norvegicus; test: Effect on vasopressor response caused by angiotensin I (AI) in anesthetized normotensive rat, administered intravenously at dose 0.81 mg/kg; format: functional; conditions: route intravenous
# In short: (§4)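 Male Charles River CD rats, 380–500 g, anesthetized with pentobarbital Na 15 mg/kg plus barbital 220 mg/kg ip, held at 37 °C. Femoral artery pressure recorded. AI 0.3 μg/kg and AII 0.1 μg/kg given iv as challenges. Cumulative iv drug in saline, 0.01–0.81 mg/kg, each dose followed by AI/AII challenges at 5-min intervals. ED50 = 50% change from control response, by linear regression.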
# [8] = system: Rattus norvegicus; test: Activity against the bradykinin Response in anesthetized normotensive rat, administered intravenously at dose 0.030 mg/kg; format: functional; conditions: dose 0.03 mg/kg; route intravenous
# In short: (§5)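 Anesthetized (pentobarbital/barbital ip) male Charles River CD rats, 380–500 g, kept at 37 °C. Femoral artery blood pressure recorded. Control depressor response to bradykinin 1 μg/kg iv, then cumulative iv drug in 0.9% saline (1 mL/kg), 0.0033–0.27 mg/kg. Bk challenge 5 min after each dose. ED50 = dose giving a 50% change from control, by linear regression; N = 8.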
# [9] = system: Rattus norvegicus; test: Percent decrease in angiotensin I pressor response was measured in rat, administered intravenously at dose 0.090 mg/kg; format: functional; conditions: dose 0.09 mg/kg; route intravenous; in short: as §2
# [10] = system: Rattus norvegicus; test: Percent change was determined in bradykinin depressor response n anesthetized normotensive rat, administered intravenously at dose 0.090 mg/kg; format: functional; conditions: dose 0.09 mg/kg; route intravenous
# In short: (§6)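 Male Charles River CD rats (380–500 g), pentobarbital Na 15 mg/kg plus barbital 220 mg/kg ip, tracheotomized, femoral artery/vein cannulated, kept at 37 °C. Control bradykinin 1 μg/kg iv depressor response, separate from angiotensin tests; drug iv in 0.9% saline (1 mL/kg, free base) 10 min later, Bk 5 min after each cumulative dose (0.0033–0.27 mg/kg). Maximum fall in arterial pressure versus control response; N = 8.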
# [11] = system: Rattus norvegicus; test: Decrease in systolic blood pressure of Spontaneous Hypertensive Rats (SHR) pretreated with hydrochlorothiazide upon oral administration at 3 mm/kg; format: functional, Artery; in short: as §3
# [12] = system: Rattus norvegicus; test: Percent change was determined in bradykinin depressor response in anesthetized normotensive rat, administered intravenously at dose 0.0033 mg/kg; format: functional; conditions: route intravenous; in short: as §5
# [13] = system: Rattus norvegicus; test: Hypotensive activity was determined in low-sodium treated rat, dose 3 mg/kg administered orally at 2 hr; format: functional; conditions: route oral; in short: as §1
# [14] = system: Rattus norvegicus; test: Effect on vasopressor response caused by angiotensin I (AI) in anesthetized normotensive rat, administered intravenously at dose 0.010 mg/kg; format: functional; conditions: dose 0.01 mg/kg; route intravenous; in short: as §4
# [15] = system: Rattus norvegicus; test: Activity against the bradykinin Response in anesthetized normotensive rat, administered intravenously at dose 0.010 mg/kg; format: functional; conditions: dose 0.01 mg/kg; route intravenous; in short: as §5
# [16] = Half life was determined; format: ADME; conditions: rat
# In short: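 Rats anesthetized with pentobarbital/barbital received a single iv dose, 0.2 or 0.08 mg/kg. AI 0.3 μg/kg iv given at 5 min, then every 10 min for 210 min. Half-life = time for the AI pressor response to fall to 50% of its peak inhibition.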
# [17] = system: Rattus norvegicus; test: Percent decrease in angiotensin I pressor response was measured in rat, administered intravenously at dose 0.27 mg/kg; format: functional; conditions: route intravenous; in short: as §2
# [18] = system: Rattus norvegicus; test: Change in heart rate was determined at a dose 30 mg/kg; format: functional; in short: as §3
# [19] = system: Rattus norvegicus; test: Effect on vasopressor response caused by angiotensin I (AI) in anesthetized normotensive rat, administered intravenously at dose 0.27 mg/kg; format: functional; conditions: route intravenous; in short: as §4
# [20] = species on record: Rattus norvegicus; test: Effective dose was determined to increase the vasoResponse in rat; format: functional; in short: as §5
# [21] = system: Rattus norvegicus; test: Effect on vasopressor response caused by angiotensin I (AI) in anesthetized normotensive rat, administered intravenously at dose 0.090 mg/kg; format: functional; conditions: dose 0.09 mg/kg; route intravenous; in short: as §4
# [22] = system: Rattus norvegicus; test: Change in heart rate was determined at a dose 10 mg/kg; format: functional; in short: as §3
# [23] = system: Rattus norvegicus; test: Activity against the bradykinin Response in anesthetized normotensive rat, administered intravenously at dose 0.0033 mg/kg; format: functional; conditions: route intravenous; in short: as §5
# [24] = system: Rattus norvegicus; test: Percent decrease in angiotensin I pressor response was measured in rat, administered intravenously at dose 0.030 mg/kg; format: functional; conditions: dose 0.03 mg/kg; route intravenous; in short: as §2
# [25] = system: Rattus norvegicus; test: Effect on vasopressor response caused by angiotensin I (AI) in anesthetized normotensive rat, administered intravenously at dose 0.030 mg/kg; format: functional; conditions: dose 0.03 mg/kg; route intravenous; in short: as §4
# [26] = system: Rattus norvegicus; test: Percent change was determined in bradykinin depressor response in anesthetized normotensive rat, administered intravenously at dose 0.030 mg/kg; format: functional; conditions: dose 0.03 mg/kg; route intravenous; in short: as §6
# [27] = system: Rattus norvegicus; test: Hypotensive activity was determined in low-sodium treated rat, dose 30 mg/kg administered orally at 2 hr; format: functional; conditions: route oral; in short: as §1
# [28] = system: Rattus norvegicus; test: Percent change was determined in bradykinin depressor response in anesthetized normotensive rat, administered intravenously at dose 0.010 mg/kg; format: functional; conditions: dose 0.01 mg/kg; route intravenous; in short: as §6
# [29] = system: Rattus norvegicus; test: Activity against the bradykinin Response in anesthetized normotensive rat, administered intravenously at dose 0.090 mg/kg; format: functional; conditions: dose 0.09 mg/kg; route intravenous; in short: as §5
# [30] = system: Rattus norvegicus; test: Hypotensive activity was determined in low-sodium treated rat, dose 10 mg/kg administered orally at 5 hr; format: functional; conditions: route oral; in short: as §1
# [31] = system: Rattus norvegicus; test: Effective dose to produce AcE inhibition in rat, administered intravenously; format: functional; conditions: iv; in short: as §4
# [32] = species on record: Rattus norvegicus; test: Dose required to reduce systolic blood pressure by 30 mmHg; format: functional; conditions: Artery; in short: as §3
# [33] = system: Rattus norvegicus; test: Change in heart rate was determined at a dose 3 mg/kg; format: functional; in short: as §3
# [34] = system: Rattus norvegicus; test: Decrease in systolic blood pressure of Spontaneous Hypertensive Rats (SHR) pretreated with hydrochlorothiazide upon oral administration at 10 mm/kg; format: functional, Artery; in short: as §3
# [35] = molecular target: T1, Angiotensin-converting enzyme (Rattus norvegicus) (UniProt P47820); test: Inhibitory activity was determined against Angiotensin I converting enzyme; format: functional
# T1 sequence (whole entry): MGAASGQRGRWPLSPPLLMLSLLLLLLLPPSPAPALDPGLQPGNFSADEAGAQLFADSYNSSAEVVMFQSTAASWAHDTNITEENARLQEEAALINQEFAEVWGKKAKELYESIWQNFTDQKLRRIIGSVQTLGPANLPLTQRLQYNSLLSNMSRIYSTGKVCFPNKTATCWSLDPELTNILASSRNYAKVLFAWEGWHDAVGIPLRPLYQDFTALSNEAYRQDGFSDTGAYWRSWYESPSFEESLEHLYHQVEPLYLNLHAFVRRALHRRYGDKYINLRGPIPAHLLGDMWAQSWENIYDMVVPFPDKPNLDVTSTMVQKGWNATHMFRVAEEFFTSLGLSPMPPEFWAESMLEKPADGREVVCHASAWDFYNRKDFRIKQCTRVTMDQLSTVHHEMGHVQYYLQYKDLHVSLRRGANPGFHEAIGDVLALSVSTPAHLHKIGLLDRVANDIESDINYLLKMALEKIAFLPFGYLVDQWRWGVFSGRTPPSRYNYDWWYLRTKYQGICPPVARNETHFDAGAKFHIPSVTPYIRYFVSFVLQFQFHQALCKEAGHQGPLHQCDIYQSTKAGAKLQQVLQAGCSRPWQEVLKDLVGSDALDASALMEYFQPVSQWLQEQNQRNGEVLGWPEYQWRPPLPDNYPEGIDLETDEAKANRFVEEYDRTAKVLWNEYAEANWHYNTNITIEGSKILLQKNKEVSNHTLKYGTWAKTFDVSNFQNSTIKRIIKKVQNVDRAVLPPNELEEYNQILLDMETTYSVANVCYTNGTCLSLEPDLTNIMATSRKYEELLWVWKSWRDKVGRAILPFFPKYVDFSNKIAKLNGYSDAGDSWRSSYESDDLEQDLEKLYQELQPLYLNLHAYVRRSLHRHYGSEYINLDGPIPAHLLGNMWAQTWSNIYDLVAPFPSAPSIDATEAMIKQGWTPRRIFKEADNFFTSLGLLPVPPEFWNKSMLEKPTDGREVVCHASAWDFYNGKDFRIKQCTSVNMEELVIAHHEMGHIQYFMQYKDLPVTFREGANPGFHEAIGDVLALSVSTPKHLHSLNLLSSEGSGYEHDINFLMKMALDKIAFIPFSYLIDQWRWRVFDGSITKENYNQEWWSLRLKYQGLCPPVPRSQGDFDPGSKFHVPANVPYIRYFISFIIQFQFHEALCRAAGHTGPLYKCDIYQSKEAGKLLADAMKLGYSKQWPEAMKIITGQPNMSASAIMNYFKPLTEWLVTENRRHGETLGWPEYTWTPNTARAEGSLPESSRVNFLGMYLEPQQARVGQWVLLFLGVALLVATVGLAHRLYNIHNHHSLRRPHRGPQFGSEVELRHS
compound,measurement,setting,value
CCOC(=O)[C@H](CCc1ccccc1)N[C@@H](C)C(=O)N1CCC[C@H]1C(=O)O [ENALAPRIL],Activity,[1],138 mmHg
same,Decrease,[2],14%
same,Blood pressure,[3],163 mmHg
same,Decrease,[4],84%
same,Activity,[5],128 mmHg
same,Activity,[6],128 mmHg
same,Response,[7],7 mmHg
same,Response,[8],-61 mmHg
same,Decrease,[9],60%
same,Change,[10],107%
same,Blood pressure,[11],199 mmHg
same,Change,[12],-7%
same,Activity,[13],148 mmHg
same,Response,[14],37 mmHg
same,Response,[15],-45 mmHg
same,half-life,[16],2.5 h
same,Decrease,[17],81%
same,Heart rate,[18],386 beats min-1
same,Response,[19],8 mmHg
same,ED50,[20],0.0097 mg/kg
same,Response,[21],17 mmHg
same,Heart rate,[22],380 beats min-1
same,Response,[23],-27 mmHg
same,Decrease,[24],37%
same,Response,[25],27 mmHg
same,Change,[26],110%
same,Activity,[27],134 mmHg
same,Change,[28],55%
same,Response,[29],-60 mmHg
same,Activity,[30],123 mmHg
same,ED50,[31],0.066 mg/kg
same,ED30,[32],1.5 mg/kg
same,Heart rate,[33],378 beats min-1
same,Blood pressure,[34],169 mmHg
CCOC(=O)[C@H](CCc1ccccc1)N[C@H](C)C(=O)N1C(=O)CC[C@H]1C(=O)O,ED50,[35],4 mg/kg
